Data taken from ChEMBL document CHEMBL2057186, “Application of the bicyclo[1.1.1]pentane motif as a nonclassical phenyl ring bioisostere in the design of a potent and orally active γ-secretase inhibitor” (J Med Chem, 2012).
Values after ≈ are worked out from the molar mass of the structure shown.

Key:
Mus musculus [1] = assay: Antialzheimer activity in 129/sve mouse assessed as reduction in amyloid beta42 level in brain at 30 mg/kg, po administered as single dose measured at 5 hrs by ELISA relative to vehicle treated control; type: functional; set-up: scale not given: the % may be the effect or the level left
Procedure, shortened: (§1)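 Wild-type male 129/sve mice received a single oral dose in Phosal 50 PG/Tween 80 vehicle. Aβ40 was measured in brain, CSF and plasma and Aβ42 in brain over a time course. Levels are expressed as % of vehicle-treated animals. Values are mean ± SEM, n = 5 or 8 per time point.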

Mus musculus [2] = assay: Antialzheimer activity in 129/sve mouse assessed as reduction in amyloid beta40 level in CSF at 30 mg/kg, po administered as single dose measured at 1 hr by ELISA relative to vehicle treated control; type: functional; set-up: scale not given: the % may be the effect or the level left; procedure, shortened: as §1
[3] = AUC (last) in 129/sve mouse plasma at 30 mg/kg, po administered as single dose by LC-MS/MS analysis; type: ADME, organism-based; set-up: dose 30 mg/kg, route oral, time 0 - last
Procedure, shortened: (§2)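 Wild-type male 129/sve mice received a single oral dose in 98% (v/v) Phosal 50 PG / 2% Tween 80. Drug was measured in plasma, brain and CSF. Study was nonserial, so AUC came from mean matrix concentrations at each time point. Values are mean ± SD (n = 4 or 5).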

[4] = AUC (last) in 129/sve mouse brain at 30 mg/kg, po administered as single dose by LC-MS/MS analysis; type: ADME, organism-based; set-up: time 0 - last, dose 30 mg/kg, route oral; procedure, shortened: as §2
Homo sapiens = organism: Homo sapiens; assay: Selectivity for human gamma-seretase over notch signalling protein
Hepatocyte = assay: Apparent total intrinsic clearance in human hepatocytes assessed per million cells; type: ADME, cell-based
[5] = Apparent permeability from apical to basal side of dog RRCK cells; type: ADME, cell-based, Canis lupus familiaris, MDCKII-LE; details: MDCK
Procedure, shortened: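 Absorptive (A to B) permeability was measured in RRCK cells, a Madin–Darby canine kidney subline isolated for low transporter activity. It estimates intrinsic passive permeability.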

[6] = Kinetic solubility of the solubility of the compound at pH 6.5; type: physicochemical; details: buffer, read-out: Kinetic_solubility
Procedure, shortened: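 Kinetic solubility was measured in aqueous buffer at pH 6.5.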

[7] = Thermodynamic solubility of the compound at pH 6.5; type: physicochemical; details: buffer, read-out: Therm_solubility
Procedure, shortened: (§3)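 Thermodynamic solubility was measured in aqueous buffer at pH 6.5 and at pH 7.4.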

[8] = Thermodynamic solubility of the compound at pH 7.4; type: physicochemical; details: buffer, read-out: Therm_solubility; procedure, shortened: as §3
Cytochrome P450 1A2 = biological target: T1, Cytochrome P450 1A2 (Homo sapiens, UniProt P05177); assay: Inhibition of CYP1A2 in human liver microsomes using tacrine as substrate; type: ADME, Microsome
T1 sequence (P05177 whole entry): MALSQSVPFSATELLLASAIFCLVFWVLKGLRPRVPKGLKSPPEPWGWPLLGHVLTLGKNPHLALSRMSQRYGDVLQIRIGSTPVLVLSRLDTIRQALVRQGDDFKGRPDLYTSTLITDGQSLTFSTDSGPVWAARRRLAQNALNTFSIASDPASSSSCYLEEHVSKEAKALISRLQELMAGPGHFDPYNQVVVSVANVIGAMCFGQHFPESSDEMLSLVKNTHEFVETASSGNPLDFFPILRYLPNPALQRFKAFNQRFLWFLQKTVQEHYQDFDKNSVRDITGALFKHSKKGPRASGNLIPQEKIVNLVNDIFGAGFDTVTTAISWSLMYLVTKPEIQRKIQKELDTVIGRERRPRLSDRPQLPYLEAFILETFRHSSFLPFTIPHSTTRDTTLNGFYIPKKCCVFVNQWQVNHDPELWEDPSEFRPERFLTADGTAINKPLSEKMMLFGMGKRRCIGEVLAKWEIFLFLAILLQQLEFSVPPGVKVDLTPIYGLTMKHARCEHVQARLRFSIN

Cytochrome P450 2C9 = Cytochrome P450 2C9 (Homo sapiens, UniProt P11712); assay: Inhibition of CYP2C9 in human liver microsomes using diclofenac as substrate; type: ADME, Microsome
Chain of Cytochrome P450 2C9 (P11712 whole entry): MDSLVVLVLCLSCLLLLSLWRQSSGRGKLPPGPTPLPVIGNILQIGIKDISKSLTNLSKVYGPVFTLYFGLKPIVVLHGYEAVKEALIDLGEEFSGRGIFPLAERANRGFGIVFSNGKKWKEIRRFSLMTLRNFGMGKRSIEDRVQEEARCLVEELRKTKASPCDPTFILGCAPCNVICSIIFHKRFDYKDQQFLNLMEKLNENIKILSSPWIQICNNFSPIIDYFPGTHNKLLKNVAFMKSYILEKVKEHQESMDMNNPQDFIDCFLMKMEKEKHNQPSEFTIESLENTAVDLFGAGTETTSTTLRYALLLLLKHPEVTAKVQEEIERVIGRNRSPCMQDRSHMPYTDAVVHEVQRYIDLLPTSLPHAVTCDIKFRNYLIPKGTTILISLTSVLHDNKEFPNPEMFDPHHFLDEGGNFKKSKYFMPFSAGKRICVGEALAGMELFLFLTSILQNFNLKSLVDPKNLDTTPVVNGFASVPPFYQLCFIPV

Cytochrome P450 2D6 = Cytochrome P450 2D6 (Homo sapiens, UniProt P10635); assay: Inhibition of CYP2D6 in human liver microsomes using dextromethorphan as substrate; type: ADME, Microsome
Chain of Cytochrome P450 2D6 (P10635 whole entry): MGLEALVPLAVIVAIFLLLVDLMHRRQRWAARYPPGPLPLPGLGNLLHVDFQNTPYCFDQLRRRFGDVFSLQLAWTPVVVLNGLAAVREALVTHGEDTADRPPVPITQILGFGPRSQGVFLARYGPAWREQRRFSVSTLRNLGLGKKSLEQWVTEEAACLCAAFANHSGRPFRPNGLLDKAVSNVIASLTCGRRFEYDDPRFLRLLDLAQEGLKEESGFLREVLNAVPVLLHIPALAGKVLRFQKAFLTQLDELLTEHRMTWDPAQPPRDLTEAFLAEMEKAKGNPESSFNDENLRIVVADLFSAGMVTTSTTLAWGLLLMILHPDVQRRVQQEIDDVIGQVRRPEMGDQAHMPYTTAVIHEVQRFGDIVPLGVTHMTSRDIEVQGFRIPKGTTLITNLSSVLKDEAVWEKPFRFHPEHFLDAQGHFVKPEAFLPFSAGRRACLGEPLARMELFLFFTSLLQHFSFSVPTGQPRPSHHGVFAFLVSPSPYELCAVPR

Cytochrome P450 3A4 = Cytochrome P450 3A4 (Homo sapiens, UniProt P08684); assay: Inhibition of CYP3A4 in human liver microsomes using midazolam as substrate; type: ADME, Microsome
Chain of Cytochrome P450 3A4 (P08684 whole entry): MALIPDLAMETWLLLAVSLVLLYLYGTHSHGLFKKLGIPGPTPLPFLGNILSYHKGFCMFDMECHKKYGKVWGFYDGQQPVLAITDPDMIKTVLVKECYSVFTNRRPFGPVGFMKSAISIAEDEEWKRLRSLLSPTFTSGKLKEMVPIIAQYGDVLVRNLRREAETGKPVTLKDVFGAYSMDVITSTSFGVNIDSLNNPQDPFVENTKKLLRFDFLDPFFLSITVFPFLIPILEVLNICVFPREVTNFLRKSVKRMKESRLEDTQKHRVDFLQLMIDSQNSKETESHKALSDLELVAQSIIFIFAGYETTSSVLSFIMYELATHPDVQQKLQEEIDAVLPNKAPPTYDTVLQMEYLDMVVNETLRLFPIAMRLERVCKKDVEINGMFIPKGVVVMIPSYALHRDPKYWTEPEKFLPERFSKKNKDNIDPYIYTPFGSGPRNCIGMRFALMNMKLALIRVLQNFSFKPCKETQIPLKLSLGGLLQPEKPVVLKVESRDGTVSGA

[9] = biological target: Voltage-gated inwardly rectifying potassium channel KCNH2 (Homo sapiens, UniProt Q12809); assay: Displacement of dofetilide from human ERG
Chain of Voltage-gated inwardly rectifying potassium channel KCNH2 (Q12809 whole entry): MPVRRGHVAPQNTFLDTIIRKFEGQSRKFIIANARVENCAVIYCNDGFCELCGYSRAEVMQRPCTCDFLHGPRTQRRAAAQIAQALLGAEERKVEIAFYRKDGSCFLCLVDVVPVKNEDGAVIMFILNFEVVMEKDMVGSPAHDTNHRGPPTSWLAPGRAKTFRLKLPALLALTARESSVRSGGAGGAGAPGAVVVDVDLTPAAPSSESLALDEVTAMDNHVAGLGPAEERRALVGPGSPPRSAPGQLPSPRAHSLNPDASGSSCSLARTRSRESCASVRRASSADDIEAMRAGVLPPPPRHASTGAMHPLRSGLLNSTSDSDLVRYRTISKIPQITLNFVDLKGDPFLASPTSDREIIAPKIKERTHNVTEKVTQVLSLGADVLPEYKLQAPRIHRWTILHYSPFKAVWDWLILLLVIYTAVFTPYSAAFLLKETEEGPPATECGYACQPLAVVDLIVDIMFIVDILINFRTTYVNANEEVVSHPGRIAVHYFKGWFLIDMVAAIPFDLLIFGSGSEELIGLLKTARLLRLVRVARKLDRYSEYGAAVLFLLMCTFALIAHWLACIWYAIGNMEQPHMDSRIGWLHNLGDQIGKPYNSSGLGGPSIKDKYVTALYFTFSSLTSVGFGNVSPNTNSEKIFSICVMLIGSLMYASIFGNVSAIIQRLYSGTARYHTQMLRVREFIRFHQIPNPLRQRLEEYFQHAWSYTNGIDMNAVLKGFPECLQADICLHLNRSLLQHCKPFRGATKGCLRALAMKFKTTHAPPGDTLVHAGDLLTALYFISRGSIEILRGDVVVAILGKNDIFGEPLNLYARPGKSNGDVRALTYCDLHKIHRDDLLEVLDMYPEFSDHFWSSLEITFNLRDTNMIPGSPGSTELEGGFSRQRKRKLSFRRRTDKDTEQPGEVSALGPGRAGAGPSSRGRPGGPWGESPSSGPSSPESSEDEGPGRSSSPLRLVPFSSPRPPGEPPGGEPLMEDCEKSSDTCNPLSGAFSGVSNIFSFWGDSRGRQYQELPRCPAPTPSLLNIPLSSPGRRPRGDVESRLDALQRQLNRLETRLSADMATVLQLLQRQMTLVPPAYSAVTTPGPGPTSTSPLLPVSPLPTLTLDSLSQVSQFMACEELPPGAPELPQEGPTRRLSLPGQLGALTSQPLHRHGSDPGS

[10] = Cmax in Sprague-Dawley rat at 5 mg/kg, po; type: ADME, organism-based; set-up: dose 5 mg/kg, route oral; details: in vivo
Procedure, shortened: (§4)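 Female rats were dosed once, 1 mg/kg iv (2 mL/kg, 0.5 mg/mL) or 5 mg/kg po (10 mL/kg, 0.5 mg/mL). Vehicle was 40% (w/v) hydroxypropyl-β-cyclodextrin. Plasma was sampled to 24 h. Values are means ± SEM (n = 3).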

[11] = Tmax in Sprague-Dawley rat at 5 mg/kg, po; type: ADME, organism-based; set-up: dose 5 mg/kg, route oral; details: in vivo; procedure, shortened: as §4
[12] = AUC (0 to 24 hrs) in Sprague-Dawley rat at 5 mg/kg, po; type: ADME, organism-based; set-up: time < 24 hr, dose 5 mg/kg, route oral; details: plasma
Procedure, shortened: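 Single-dose PK in female rats; iv at 1 mg/kg (2 mL/kg, 0.5 mg/mL) and po at 5 mg/kg (10 mL/kg, 0.5 mg/mL), both formulated in 40% (w/v) hydroxypropyl-β-cyclodextrin.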

[13] = Half life in Sprague-Dawley rat at 1 mg/kg, iv; type: ADME, organism-based; set-up: dose 1 mg/kg, route intravenous; details: in vivo; procedure, shortened: as §4
[14] = Volume of distribution at steady state in Sprague-Dawley rat at 1 mg/kg, iv; type: ADME, organism-based; set-up: dose 1 mg/kg, route intravenous; details: in vivo, read-out: Vdss; procedure, shortened: as §4
[15] = Cmax in 129/sve mouse plasma at 30 mg/kg, po administered as single dose by LC-MS/MS analysis; type: ADME, organism-based; set-up: dose 30 mg/kg, route oral
Procedure, shortened: (§5)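 Single-dose oral PK in wild-type male 129/sve mice. Formulation was 98% (v/v) Phosal 50 PG with 2% Tween 80. Compound was measured in plasma, brain and CSF. Values are means ± standard deviations (n = 4 or 5).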

[16] = Tmax in 129/sve mouse plasma at 30 mg/kg, po administered as single dose by LC-MS/MS analysis; type: ADME, organism-based; set-up: dose 30 mg/kg, route oral; procedure, shortened: as §5
[17] = Cmax in 129/sve mouse brain at 30 mg/kg, po administered as single dose by LC-MS/MS analysis; type: ADME, organism-based; set-up: dose 30 mg/kg, route oral; procedure, shortened: as §5
[18] = Ratio of unbound fraction in brain to unbound fraction in plasma in 129/sve mouse at 30 mg/kg, po administered as single dose by LC-MS/MS analysis; type: ADME, organism-based; set-up: dose 30 mg/kg, route oral; details: in vivo
Procedure, shortened: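 Single oral dose of 30 mg/kg in wild-type male 129/sve mice, formulated in 98% (v/v) Phosal 50 PG with 2% Tween 80. Brain, CSF and plasma were sampled nonserially over time, and AUC was taken from mean matrix concentrations. Brain availability = (f_u,brain × [brain]) / (f_u,plasma × [plasma]), with n = 4–5 per group.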

[19] = Cmax in 129/sve mouse cerebrospinal fluid at 30 mg/kg, po administered as single dose by LC-MS/MS analysis; type: ADME, organism-based; set-up: dose 30 mg/kg, route oral; procedure, shortened: as §5
[20] = Tmax in 129/sve mouse cerebrospinal fluid at 30 mg/kg, po administered as single dose by LC-MS/MS analysis; type: ADME, organism-based; set-up: dose 30 mg/kg, route oral; procedure, shortened: as §5
Gamma-secretase = assay: Inhibition of gamma secretase-mediated amyloid beta42 production in human H4 cells expressing human wild-type APP

AUC(0-t) [3]: 14.3 µM·h
AUC(0-t) [4]: 12 µM·h
Selectivity Index (Homo sapiens): 178
CLt/F (Hepatocyte): < 3.8 µL/min
Papp A→B [5]: 19.3 ×10⁻⁶ cm/s
solubility kinetic [6]: 216 µM (≈ 106 µg/mL)
solubility thermodynamic [7]: 19.7 µM (≈ 9.71 µg/mL)
solubility thermodynamic [8]: 29.4 µM (≈ 14.5 µg/mL)
inhibition (INH) (Cytochrome P450 1A2): Not Active
inhibition (INH) (Cytochrome P450 2C9): Not Active
inhibition (INH) (Cytochrome P450 2D6): Not Active
inhibition (INH) (Cytochrome P450 3A4): Not Active
Cmax [10]: 1.86 µM
Tmax [11]: 2 h
AUC(0-t) at 24 h [12]: 19.4 µM·h
half-life [13]: 2.18 h
Vd [14]: 2.12 L/kg
Cmax [15]: 6.48 µM
Tmax [16]: 1 h
Cmax [17]: 5.6 µM
Ratio [18]: 0.62
Cmax [19]: 0.053 µM
Tmax [20]: 1 h
IC50 (Gamma-secretase): 0.178 nM
Structure (SMILES): NC(=O)[C@@H](CCC(F)(F)F)N(CC12CC(c3ncon3)(C1)C2)S(=O)(=O)c1ccc(Cl)cc1
Activity (Mus musculus [1]): 31%
Activity (Mus musculus [2]): 64%
Activity [9]: Not Active
